Experiments:
HepG2 = experiment: Cytotoxicity against human HepG2 cells after 72 hrs by MTT assay; format: functional, cell-based; conditions: HepG2, 72 h
Outline: (§1)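 MTT growth-inhibition assay in human HepG2 hepatocellular, NCI-N87 gastric and MCF-7 breast carcinoma lines, with a doxorubicin positive control. IC50 values are means ± SD from three individual experiments; >10.0 μM was taken as noncytotoxic.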

NCI-N87 = experiment: Cytotoxicity against human NCI-N87 cells after 72 hrs by MTT assay; format: functional, cell-based; conditions: NCI-N87, 72 h; outline: as §1
MCF7 = experiment: Cytotoxicity against human MCF7 cells after 72 hrs by MTT assay; format: functional, cell-based; conditions: MCF7, 72 h; outline: as §1
RAW264.7 [1] = experiment: Anti-inflammatory activity in mouse RAW264.7 cells assessed as inhibition of LPS-induced IL-6 production at 2 uM pretreated for 1 hr followed by LPS stimulation measured after 24 hrs by ELISA relative to control; format: functional
Outline: (§2)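 LPS-stimulated RAW 264.7 macrophages, with IL-6 and TNF-α production read separately. Test concentrations were 0.4, 2, 10 and 50 μM, and dexamethasone was the reference drug. Results are given as percent inhibition of cytokine production.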

RAW264.7 [2] = experiment: Anti-inflammatory activity in mouse RAW264.7 cells assessed as inhibition of LPS-induced IL-6 production at 10 uM pretreated for 1 hr followed by LPS stimulation measured after 24 hrs by ELISA relative to control; format: functional; outline: as §2
[3] = Cytotoxicity against mouse RAW264.7 cells assessed as growth inhibition at 10 uM after 72 hrs by MTT assay relative to control; format: cell-based; conditions: read-out: GI
RAW264.7 [4] = experiment: Anti-inflammatory activity in mouse RAW264.7 cells assessed as inhibition of LPS-induced IL-6 production at 0.4 uM pretreated for 1 hr followed by LPS stimulation measured after 24 hrs by ELISA relative to control; format: functional; outline: as §2
RAW264.7 [5] = experiment: Anti-inflammatory activity in mouse RAW264.7 cells assessed as inhibition of LPS-induced TNF-alpha production at 2 uM pretreated for 1 hr followed by LPS stimulation measured after 24 hrs by ELISA relative to control; format: functional; outline: as §2
RAW264.7 [6] = experiment: Anti-inflammatory activity in mouse RAW264.7 cells assessed as inhibition of LPS-induced TNF-alpha production at 0.4 uM pretreated for 1 hr followed by LPS stimulation measured after 24 hrs by ELISA relative to control; format: functional; outline: as §2
RAW264.7 [7] = experiment: Anti-inflammatory activity in mouse RAW264.7 cells assessed as inhibition of LPS-induced TNF-alpha production at 50 uM pretreated for 1 hr followed by LPS stimulation measured after 24 hrs by ELISA relative to control; format: functional; outline: as §2
RAW264.7 [8] = experiment: Anti-inflammatory activity in mouse RAW264.7 cells assessed as inhibition of LPS-induced IL-6 production at 50 uM pretreated for 1 hr followed by LPS stimulation measured after 24 hrs by ELISA relative to control; format: functional; outline: as §2
RAW264.7 [9] = experiment: Anti-inflammatory activity in mouse RAW264.7 cells assessed as inhibition of LPS-induced TNF-alpha production at 10 uM pretreated for 1 hr followed by LPS stimulation measured after 24 hrs by ELISA relative to control; format: functional; outline: as §2

SMILES	IC50 (HepG2) [µM]	IC50 (NCI-N87) [µM]	IC50 (MCF7) [µM]	inhibition at 2 µM (RAW264.7 [1]) [%]	inhibition at 10 µM (RAW264.7 [2]) [%]	inhibition at 72 h, 10 µM [3] [%]	inhibition at 0.4 µM (RAW264.7 [4]) [%]	inhibition at 2 µM (RAW264.7 [5]) [%]	inhibition at 0.4 µM (RAW264.7 [6]) [%]	inhibition at 50 µM (RAW264.7 [7]) [%]	inhibition at 50 µM (RAW264.7 [8]) [%]	inhibition at 10 µM (RAW264.7 [9]) [%]
COC(=O)[C@]12CCC(C)(C)CC1=C1CC[C@@H]3[C@@]4(C)CC[C@H](O)C(C)(C)[C@@H]4CC[C@@]3(C)[C@]1(C(=O)O)CC2	5	5.1	> 10	–	–	–	–	–	–	–	–	–
C[C@H]1[C@@H]2[C@H]3CC[C@@H]4[C@@]5(C)CC[C@H](O)C(C)(C)[C@@H]5CC[C@@]4(C)[C@]3(C)CC[C@@]23C[C@@H](O)[C@]1(C)OC3=O	> 10	7.3	> 10	< 50	< 50	< 5	< 50	< 50	< 50	< 50	< 50	< 50
C[C@H]1[C@H](C)CC[C@]2(C(=O)O)CC[C@]3(C)C(=C[C@@H](O)[C@@H]4[C@@]5(C)C[C@@H](O)[C@H](O)[C@@](C)(CO)[C@@H]5CC[C@]43C)[C@H]12	> 10	> 10	> 10	< 50	< 50	< 5	< 50	< 50	< 50	< 50	< 50	< 50
CC1=CC[C@]2(C(=O)O)CC[C@]3(C=O)[C@H](CC[C@@H]4[C@@]5(C)CC[C@H](O)C(C)(C)[C@@H]5CC[C@]43C)[C@H]2[C@@H]1C	> 10	> 10	> 10	19.2	53.8	< 5	23.6	14.1	14.8	–	–	35.9
C=C1CC[C@]2(C(=O)O)CC[C@]3(C)C(=CC[C@@H]4[C@@]5(C)C[C@@H](O)[C@H](O)C(C)(C)[C@@H]5CC[C@]43C)[C@@H]2[C@H]1C	> 10	> 10	> 10	< 50	< 50	< 5	< 50	< 50	< 50	< 50	< 50	< 50
COC(=O)[C@@]12CC[C@]3(C(=O)O)[C@H](CC[C@@H]4[C@@]5(C)CC[C@H](O)C(C)(C)[C@@H]5CC[C@]43C)[C@@H]1[C@@H](C)C(C)=C[C@H]2O	> 10	> 10	> 10	< 50	< 50	< 5	< 50	< 50	< 50	< 50	< 50	< 50
C=C1CC[C@]2(C(=O)O)CC[C@]3(C)C(=C[C@@H](O)[C@@H]4[C@@]5(C)C[C@@H](O)[C@H](O)[C@@](C)(CO)[C@@H]5CC[C@]43C)[C@@H]2[C@H]1C	> 10	> 10	> 10	< 50	< 50	< 5	< 50	< 50	< 50	< 50	< 50	< 50
CC1=CC[C@]2(C(=O)O)CC[C@]3(C)[C@H](CC[C@@H]4[C@@]5(C)CC[C@H](O)C(C)(C)[C@@H]5CC[C@]43C)[C@H]2[C@@H]1C	1.9	2.4	4.3	–	–	–	–	–	–	–	–	–
C=C1CC[C@]2(C(=O)O)CC[C@]3(C)C(=CC[C@@H]4[C@@]5(C)C[C@@H](O)[C@H](O)[C@@](C)(CO)[C@@H]5CC[C@]43C)[C@@H]2[C@H]1C [ACTINIDIC ACID]	> 10	> 10	> 10	< 50	< 50	< 5	< 50	< 50	< 50	< 50	< 50	< 50
CC1(C)CC[C@]2(C(=O)O)CC[C@]3(C)C(=CC[C@@H]4[C@@]5(C)C[C@@H](O)[C@H](O)[C@@](C)(CO)[C@@H]5CC[C@]43C)[C@@H]2C1 [ARJUNOLIC ACID]	> 10	> 10	> 10	< 50	< 50	< 5	< 50	< 50	< 50	< 50	< 50	< 50
C[C@H]1[C@H](C)CC[C@]2(C(=O)O)CC[C@]3(C)C(=CC[C@@H]4[C@@]5(C)C[C@@H](O)[C@H](O)[C@@](C)(CO)[C@@H]5CC[C@]43C)[C@H]12 [ASIATIC ACID]	> 10	> 10	> 10	< 50	< 50	< 5	< 50	< 50	< 50	< 50	< 50	< 50
C[C@@H]1C[C@H]2[C@@H]3CCC4=CC(=O)C=C[C@]4(C)[C@@]3(F)[C@@H](O)C[C@]2(C)[C@@]1(O)C(=O)CO [DEXAMETHASONE]	–	–	–	75.9	80.4	–	–	71.8	–	86.1	84.9	79.2
COc1cccc2c1C(=O)c1c(O)c3c(c(O)c1C2=O)C[C@@](O)(C(=O)CO)C[C@@H]3O[C@H]1C[C@H](N)[C@H](O)[C@H](C)O1 [DOXORUBICIN]	–	1.6	–	–	–	–	–	–	–	–	–	–
C=C1[C@@H](O)[C@H](O)C[C@]2(C)[C@H]3CC=C4[C@@H]5[C@@H](C)[C@H](C)CC[C@]5(C(=O)O)CC[C@@]4(C)[C@]3(C)CC[C@@H]12 [ILEKUDINOL B]	> 10	9.1	> 10	–	–	–	–	–	–	–	–	–
CC1(C)CC[C@]2(C(=O)O)CC[C@]3(C)C(=CC[C@@H]4[C@@]5(C)CC[C@H](O)C(C)(C)[C@@H]5CC[C@]43C)[C@@H]2C1 [OLEANOLIC_ACID]	> 10	> 10	> 10	–	–	–	–	–	–	–	–	–
C[C@H]1[C@H](C)CC[C@]2(C(=O)O)CC[C@]3(C)C(=CC[C@@H]4[C@@]5(C)CC[C@H](O)C(C)(C)[C@@H]5CC[C@]43C)[C@H]12 [URSOLIC ACID]	> 10	4.2	6.6	–	–	–	–	–	–	–	–	–
